Source: ChEMBL document CHEMBL1122356, “The antihypertensive and positive inotropic diterpene forskolin: effects of structural modifications on its activity” (J Med Chem, 1983)
The source made the active and inactive calls. The rule behind the calls is not given here.

How the values were obtained:
[1] = species on record: Felis catus; assay: Effective dose in cat was determined; assay type: functional
How it was run: (§1)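 Cats of either sex (3.0-4.5 kg) under chloralose anesthesia (70 mg/kg iv). Compounds were dissolved in propylene glycol (10 mg/mL stock), diluted in distilled water and injected iv via the femoral vein at 30, 100, 300, 500 and 1000 µg/kg, three animals per dose. Fall in mean arterial pressure (femoral artery transducer) was read at 10 min. ED20 was taken from log dose-response curves.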

[2] = species on record: Rattus norvegicus; assay: Difference in systolic blood pressure observed prior to the first application and 2 hr after the fifth application to spontaneously hypertensive rats(SHR); assay type: functional, Artery
How it was run: (§2)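 Groups of six conscious male SH rats (Wistar-Okamoto origin, 250-300 g, 12-16 weeks; systolic pressure >160 mmHg) received 25 mg/kg po daily for 5 days as a 0.5% carboxymethylcellulose suspension, with vehicle controls. Systolic pressure was taken by tail-cuff after warming at 37-38 °C for 10 min, before the first dose and 2 h after each dose. Paired t test; only falls >15 mmHg with p < 0.05 were listed.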

[3] = species on record: Cavia porcellus; assay: Positive ionotropic activity (0.1x10E 6 g/mL) was determined in guinea pig; no significant activity; assay type: functional, organism-based
[4] = species on record: Rattus norvegicus; assay: Difference in systolic blood pressure observed prior to the first application and 2 hr after the fifth application to spontaneously hypertensive rats (SHR); assay type: functional, Artery; how it was run: as §2
[5] = test system: Felis catus; assay: Percent fall in blood pressure, 10 min after intravenous administration at doses 500 ug/kg in cat; assay type: functional; how it was run: as §1
[6] = test system: Rattus norvegicus; assay: Difference in systolic blood pressure observed prior to the first application and 2 hr after the fifth application at 10 mg/kg, po daily for 5 days to spontaneously hypertensive rats (SHR); assay type: functional, Artery
How it was run: (§3)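 Male SH rats (Wistar-Okamoto derived, 250-300 g, 12-16 weeks old) with systolic pressure above 160 mmHg, in groups of six. The dose was given orally once daily for 5 days as a suspension in 0.5% carboxymethylcellulose, and a vehicle control group was run. Systolic pressure was read by tail-cuff after 10 min warming at 37-38 °C, before dosing and 2 h post-dose. Paired Student's t test.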

[7] = test system: Felis catus; assay: Percent fall in blood pressure, 10 min after intravenous administration at doses 300 ug/kg in cat; assay type: functional; how it was run: as §1
[8] = species on record: Cavia porcellus; assay: Positive ionotropic activity determined as effective concentration in guinea pig; Range 6.8*10e-7 to 1.75x10E-6M; assay type: functional, organism-based
[9] = test system: Rattus norvegicus; assay: Difference in systolic blood pressure observed prior to the first application and 2 hr after the fifth application at 20 mg/kg, po daily for 5 days to spontaneously hypertensive rats (SHR); assay type: functional, Artery; how it was run: as §3
[10] = species on record: Rattus norvegicus; assay: Difference in systolic blood pressure observed prior to the first application and 2 hr after the fifth application to spontaneously hypertensive rats (SHR); NS denotes not significant; assay type: functional, organism-based; conditions: Artery
[11] = test system: Rattus norvegicus; assay: Difference in systolic blood pressure observed prior to the first application and 2 hr after the fifth application at 5 mg/kg, po daily for 5 days to spontaneously hypertensive rats (SHR); assay type: functional, Artery; how it was run: as §3

| SMILES | ED20 [1] | Activity [3] | Delta blood pressure [4] | further results |
| --- | --- | --- | --- | --- |
| C=C[C@@]1(C)CC(=O)[C@]2(O)C3(C)[C@@H](OC(=O)C(C)(C)C)CCC(C)(C)[C@@H]3C(O)C(OC(=O)C(C)(C)C)[C@@]2(C)O1 (stereo not given in full) | > 0.5 mg/kg | – | – | Delta blood pressure [2]: 0 mmHg |
| C=C[C@@]1(C)CC(=O)[C@]2(O)C3(C)[C@@H](O)CCC(C)(C)[C@@H]3C(O)C(OC(=O)OCC)[C@@]2(C)O1 (stereo not given in full) | > 0.5 mg/kg | no significant activity | 0 mmHg | – |
| C=C[C@@]1(C)CC(=O)[C@]2(O)C3(C)[C@@H](OCc4ccccc4)CCC(C)(C)[C@@H]3C(O)C(OC(=O)C(C)(C)Br)[C@@]2(C)O1 (stereo not given in full) | > 0.5 mg/kg | – | – | Delta blood pressure [2]: 0 mmHg |
| C=C[C@@]1(C)CC(=O)[C@]2(O)C3(C)[C@@H](OC)CCC(C)(C)[C@@H]3C(OC(C)=O)C(O)[C@@]2(C)O1 (stereo not given in full) | > 0.5 mg/kg | no significant activity | -25.3 mmHg | – |
| C=C[C@@]1(C)CC(=O)[C@]2(O)C3(C)[C@@H](O)CCC(C)(C)[C@@H]3C(O)C(OS(=O)(=O)c3ccc(C)cc3)[C@@]2(C)O1 (stereo not given in full) | > 0.5 mg/kg | no significant activity | – | Delta blood pressure [2]: -27.3 mmHg |
| C=C[C@@]1(C)CC(=O)[C@]2(O)[C@@]3(C)[C@@H](O)CCC(C)(C)[C@@H]3[C@H](O)[C@H](O)[C@@]2(C)O1 | > 0.5 mg/kg | no significant activity | -24.6 mmHg | Decrease in blood pressure [5]: 20% |
| C=C[C@@]1(C)C[C@H](O)[C@]2(O)C3(C)[C@@H](O)CCC(C)(C)[C@@H]3C(O)C(O)[C@@]2(C)O1 (stereo not given in full) | > 0.5 mg/kg | no significant activity | – | Delta blood pressure [6]: -19.3 mmHg |
| C=C[C@@]1(C)CC(=O)[C@]2(O)C3(C)[C@@H](O)CCC(C)(C)[C@@H]3C(OC(C)=O)C(O)[C@@]2(C)O1 (stereo not given in full) | > 0.5 mg/kg | no significant activity | -28 mmHg | Decrease in blood pressure [7]: 20%; EC50 [8]: 1.09 µM |
| C=C[C@@]1(C)CC(=O)[C@]2(O)C3(C)[C@@H](O)CCC(C)(C)[C@@H]3C(O)C(OC(=O)N(CC)CC)[C@@]2(C)O1 (stereo not given in full) | > 0.5 mg/kg | no significant activity | 0 mmHg | – |
| C=C[C@@]1(C)CC(=O)[C@]2(O)C3(C)C(O)CCC(C)(C)[C@@H]3C(OC(C)=O)C(OC(C)=O)[C@@]2(C)O1 (stereo not given in full) | > 0.5 mg/kg | no significant activity | -24.3 mmHg | – |
| C=C[C@@]1(C)CC(=O)[C@@]23OC(=O)O[C@H]4CCC(C)(C)[C@H](C(O)C(OC(C)=O)[C@@]2(C)O1)C43C (stereo not given in full) | > 0.5 mg/kg | no significant activity | -16.7 mmHg | – |
| CC(=O)OC1C(O)[C@H]2C(C)(C)CC[C@H](O)C2(C)[C@@]2(O)C(=O)C[C@](C)(C=O)O[C@]12C (stereo not given in full) | > 0.5 mg/kg | – | – | Delta blood pressure [2]: -22 mmHg |
| C=C[C@@]1(C)CC(=O)[C@@]23OC(=O)O[C@H]4CCC(C)(C)[C@H](C5OC(=O)OC5[C@@]2(C)O1)C43C (stereo not given in full) | > 0.5 mg/kg | no significant activity | -23 mmHg | – |
| C=C[C@@]1(C)CC(=O)[C@]2(O)C3(C)[C@@H](O)CCC(C)(C)[C@@H]3C(OC(=O)CC)C(O)[C@@]2(C)O1 (stereo not given in full) | > 0.5 mg/kg | – | – | Delta blood pressure [9]: -26.33 mmHg |
| CC(=O)OC1C(O)[C@H]2C(C)(C)CC[C@H](O)C2(C)[C@@]2(O)C(=O)C[C@](C)(C3CO3)O[C@]12C (stereo not given in full) | > 0.5 mg/kg | – | – | Delta blood pressure [2]: -22.67 mmHg |
| C=C[C@@]1(C)CC(=O)[C@]2(O)C3(C)[C@@H](O)CCC(C)(C)[C@@H]3C(O)C(OC(C)=O)[C@@]2(C)O1 (stereo not given in full) | 0.038 mg/kg | no significant activity | -26 mmHg | – |
| C=C[C@@]1(C)CC(=O)[C@]2(O)C3(C)[C@@H](O)CCC(C)(C)[C@@H]3C(OC(C)=O)C(OC(=O)CC)[C@@]2(C)O1 (stereo not given in full) | > 0.5 mg/kg | – | 0 mmHg | – |

| SMILES | ED20 [1] | Activity [3] | Delta blood pressure [4] | further results |
| --- | --- | --- | --- | --- |
| C=C[C@@]1(C)CC(=O)[C@]2(O)C3(C)[C@@H](O)CCC(C)(C)[C@@H]3C(O)C(OC=O)[C@@]2(C)O1 (stereo not given in full) | > 0.5 mg/kg | no significant activity | -23.7 mmHg | – |
| C=C[C@@]1(C)CC(=O)[C@@H]2C3(C)CCCC(C)(C)[C@@H]3C(O)C(OC(C)=O)[C@@]2(C)O1 (stereo not given in full) | > 0.5 mg/kg | no significant activity | 0 mmHg | – |
| CC[C@@]1(C)CC(=O)[C@]2(O)C3(C)[C@@H](O)CCC(C)(C)[C@@H]3C(O)C(OC(C)=O)[C@@]2(C)O1 (stereo not given in full) | > 0.5 mg/kg | – | – | Delta blood pressure [9]: -15.7 mmHg |
| C=C[C@@]1(C)CC(=O)[C@@]23OS(=O)O[C@H]4CCC(C)(C)[C@H](C5OS(=O)OC5[C@@]2(C)O1)C43C (stereo not given in full) | > 0.5 mg/kg | no significant activity | – | Delta blood pressure [2]: 0 mmHg |
| C=C[C@@]1(C)CC(=O)[C@]2(O)C3(C)[C@@H](OCCN(CC)CC)CCC(C)(C)[C@@H]3C(OC(C)=O)C(O)[C@@]2(C)O1.Cl (stereo not given in full) | > 0.5 mg/kg | no significant activity | -26.7 mmHg | – |
| C=C[C@@]1(C)CC(=O)[C@]2(O)C3(C)[C@@H](OC(=O)Nc4ccccc4)CCC(C)(C)[C@@H]3C(O)C(OC(C)=O)[C@@]2(C)O1 (stereo not given in full) | > 0.5 mg/kg | – | – | Delta blood pressure [10]: inactive |
| C=C[C@@]1(C)CC(=O)[C@]2(O)C3(C)C(=O)CCC(C)(C)[C@@H]3C(O)C(OC(C)=O)[C@@]2(C)O1 (stereo not given in full) | > 0.5 mg/kg | no significant activity | 0 mmHg | – |
| Nc1cc(N2CCCCC2)nc(N)[n+]1[O-] [MINOXIDIL] | > 0.5 mg/kg | no significant activity | – | Delta blood pressure [11]: -51.2 mmHg |
| C=C[C@@]1(C)CC(=O)[C@]2(O)C3(C)[C@@H](O)CCC(C)(C)[C@@H]3C3OC(=O)OC3[C@@]2(C)O1 (stereo not given in full) | > 0.5 mg/kg | – | -24.67 mmHg | – |
| CN1CCN(CC(O)[C@@]2(C)CC(=O)[C@]3(O)C4(C)[C@@H](O)CCC(C)(C)[C@@H]4C(O)C(O)[C@@]3(C)O2)CC1.Cl.Cl (stereo not given in full) | > 0.5 mg/kg | no significant activity | – | Delta blood pressure [10]: inactive |
| C=C[C@@]1(C)CC(=O)[C@]2(O)C3(C)[C@@H](O[Si](C)(C)C)CCC(C)(C)[C@@H]3C(O)C(OC(C)=O)[C@@]2(C)O1 (stereo not given in full) | > 0.5 mg/kg | – | – | Delta blood pressure [2]: 0 mmHg |
| C=C[C@@]1(C)CC(=O)[C@]2(O)C3(C)[C@@H](O)CCC(C)(C)[C@@H]3C(O)C(OC(=O)CCC)[C@@]2(C)O1 (stereo not given in full) | > 0.5 mg/kg | no significant activity | -19.7 mmHg | – |
| C=C[C@@]1(C)CC(=O)[C@@]23OS(=O)O[C@H]4CCC(C)(C)[C@H](C(O)C(OC(C)=O)[C@@]2(C)O1)C43C (stereo not given in full) | > 0.5 mg/kg | no significant activity | – | Delta blood pressure [2]: -31 mmHg |
| C=C[C@@]1(C)CC(=O)[C@]2(O)C3(C)[C@@H](O)CCC(C)(C)[C@@H]3C(O)C(OC(=O)CC)[C@@]2(C)O1 (stereo not given in full) | > 0.5 mg/kg | – | -25.3 mmHg | – |
| C=C[C@@]1(C)C[C@H](O)[C@]2(O)C3(C)[C@@H](O)CCC(C)(C)[C@@H]3C(O)C(OC(C)=O)[C@@]2(C)O1 (stereo not given in full) | > 0.5 mg/kg | – | 0 mmHg | – |
| C=C[C@@]1(C)CC(=O)[C@]2(O)C3(C)[C@@H](OC)CCC(C)(C)[C@@H]3C(O)C(OC(C)=O)[C@@]2(C)O1 (stereo not given in full) | > 0.5 mg/kg | no significant activity | 0 mmHg | – |
